Active and inactive are the calls of the source. The calls are words filed in the database; no cut-off is given here.
Legend:
[1] = system: N1E-115; assay: Blockade of voltage-gated sodium channel in mouse N1E-115 cells assessed as stimulation at 100 umol at -90 mV holding potential by whole-cell patch clamp electrophysiological assay relative to control; assay type: cell-based
How it was run: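 Whole-cell patch clamp with borosilicate glass electrodes on single cultured N1E-115 neuroblastoma cells. Compound at 100 µmol, holding potential -90 mV. Voltage-dependent sodium current expressed as % of control stimulation (no compound). Results from 5–8 cells averaged with SEM; significance by Student's t-test.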

[2] = species on record: Mus musculus; assay: Protective index, ratio of TD50 for neurotoxicity in mouse to ED50 for inhibition of maximal electroshock-induced seizures in mouse; assay type: functional
[3] = system: Mus musculus; assay: Anticonvulsant activity in ip dosed mouse assessed as protection against maximal electric shock-induced seizures; assay type: functional; details: Mus musculus, ip; read-out: ED50
[4] = system: Rattus norvegicus; assay: Anticonvulsant activity in po dosed rat assessed as protection against maximal electric shock-induced seizures; assay type: functional
[5] = Neurotoxicity in ip dosed mouse assessed as inability to maintain equilibrium on rotarod by rotarod test; assay type: toxicity, organism-based; details: in vivo
How it was run: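 Mice dosed ip with a suspension in 0.5% methylcellulose, then placed on a 1 inch knurled plastic rod rotating at 6 rpm. Toxicity = failure to keep equilibrium for at least 1 min in each of three trials.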

[6] = species on record: Rattus norvegicus; assay: Protective index, ratio of TD50 for neurotoxicity in rat to ED50 for inhibition of maximal electroshock-induced seizures in rat; assay type: functional
[7] = Neurotoxicity in po dosed rat assessed as neurological deficit […]; assay type: toxicity, organism-based; details: in vivo
How it was run: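 Rats dosed orally with a suspension in 0.5% methylcellulose. Neurological deficit judged by ataxia and loss of placing response and muscle tone.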

[8] = system: Mus musculus; assay: Neurotoxicity in mouse assessed as inability to maintain equilibrium on rotarod at 300 mg/kg, ip after 0.5 hrs by rotarod test; assay type: toxicity, organism-based; parameters: dose 300 mg/kg, route intraperitoneal; details: in vivo
How it was run: (§1)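 Drug given ip to mice as a suspension in 0.5% methylcellulose. At the stated time after dosing, each mouse was placed on a 1 inch knurled rod turning at 6 rpm. Neurotoxicity = inability to stay balanced at least 1 min in each of three trials. Scored as animals toxic/animals tested in small groups.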

[9] = system: Mus musculus; assay: Anticonvulsant activity in mouse assessed as protection against maximal electric shock-induced seizures at 30 mg/kg, ip after 4 hrs; assay type: functional, organism-based; parameters: dose 30 mg/kg
How it was run: (§2)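 Phase I maximal electroshock screen in mice. Compound given ip as a suspension in 0.5% methylcellulose at 30, 100 or 300 mg/kg, tested at 30 min and 4 h. Small groups (1–8); result is number protected/number tested.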

[10] = system: Mus musculus; assay: Anticonvulsant activity against subcutaneous pentylenetetrazole-induced seizures in mouse at 100 mg/kg, ip after 0.5 hrs; assay type: functional, organism-based; parameters: dose 100 mg/kg
How it was run: (§3)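 Phase I screen in mice. Compound given ip as a suspension in 0.5% methylcellulose, read at 30 min and 4 h. Pentylenetetrazole 85 mg/kg in 0.9% NaCl was injected sc into the posterior midline and animals watched ≥30 min. Protection meant no clonic spasm lasting ≥5 s. Groups of 1–8 animals; result is protected/tested.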

[11] = system: Mus musculus; assay: Anticonvulsant activity against subcutaneous pentylenetetrazole-induced seizures in mouse at 300 mg/kg, ip after 4 hrs; assay type: functional, organism-based; parameters: dose 300 mg/kg; how it was run: as §3
[12] = system: Mus musculus; assay: Neurotoxicity in mouse assessed as inability to maintain equilibrium on rotarod at 30 mg/kg, ip after 4 hrs by rotarod test; assay type: toxicity, organism-based; parameters: dose 30 mg/kg, route intraperitoneal; details: in vivo; how it was run: as §1
[13] = system: Mus musculus; assay: Anticonvulsant activity in mouse assessed as protection against maximal electric shock-induced seizures at 30 mg/kg, ip after 0.5 hrs; assay type: functional, organism-based; parameters: dose 30 mg/kg; how it was run: as §2
[14] = system: Mus musculus; assay: Anticonvulsant activity against subcutaneous pentylenetetrazole-induced seizures in mouse at 100 mg/kg, ip after 4 hrs; assay type: functional, organism-based; parameters: dose 100 mg/kg; how it was run: as §3
[15] = system: Mus musculus; assay: Neurotoxicity in mouse assessed as inability to maintain equilibrium on rotarod at 100 mg/kg, ip after 4 hrs by rotarod test; assay type: toxicity, organism-based; parameters: dose 100 mg/kg, route intraperitoneal; details: in vivo; how it was run: as §1
[16] = system: Mus musculus; assay: Neurotoxicity in mouse assessed as inability to maintain equilibrium on rotarod at 100 mg/kg, ip after 0.5 hrs by rotarod test; assay type: toxicity, organism-based; parameters: dose 100 mg/kg, route intraperitoneal; details: in vivo; how it was run: as §1
[17] = system: Mus musculus; assay: Neurotoxicity in mouse assessed as inability to maintain equilibrium on rotarod at 300 mg/kg, ip after 4 hrs by rotarod test; assay type: toxicity, organism-based; parameters: dose 300 mg/kg, route intraperitoneal; details: in vivo; how it was run: as §1
[18] = system: Mus musculus; assay: Anticonvulsant activity against subcutaneous pentylenetetrazole-induced seizures in mouse at 300 mg/kg, ip after 0.5 hrs; assay type: functional, organism-based; parameters: dose 300 mg/kg; how it was run: as §3
[19] = system: Mus musculus; assay: Neurotoxicity in mouse assessed as inability to maintain equilibrium on rotarod at 30 mg/kg, ip after 0.5 hrs by rotarod test; assay type: toxicity, organism-based; parameters: dose 30 mg/kg, route intraperitoneal; details: in vivo; how it was run: as §1
[20] = system: Mus musculus; assay: Anticonvulsant activity against subcutaneous pentylenetetrazole-induced seizures in mouse at 30 mg/kg, ip after 0.5 hrs; assay type: functional, organism-based; parameters: dose 30 mg/kg; how it was run: as §3
[21] = system: Mus musculus; assay: Anticonvulsant activity in mouse assessed as protection against maximal electric shock-induced seizures at 300 mg/kg, ip after 4 hrs; assay type: functional, organism-based; parameters: dose 300 mg/kg; how it was run: as §2
[22] = system: Mus musculus; assay: Anticonvulsant activity in mouse assessed as protection against maximal electric shock-induced seizures at 300 mg/kg, ip after 0.5 hrs; assay type: functional, organism-based; parameters: dose 300 mg/kg; how it was run: as §2
[23] = system: Mus musculus; assay: Anticonvulsant activity in mouse assessed as protection against maximal electric shock-induced seizures at 100 mg/kg, ip after 4 hrs; assay type: functional, organism-based; parameters: dose 100 mg/kg; how it was run: as §2
[24] = system: Mus musculus; assay: Anticonvulsant activity against subcutaneous pentylenetetrazole-induced seizures in mouse at 30 mg/kg, ip after 4 hrs; assay type: functional, organism-based; parameters: dose 30 mg/kg; how it was run: as §3
[25] = system: Rattus norvegicus; assay: Neurotoxicity in rat assessed as neurological deficit at 30 mg/kg, po after 2 hrs […]; assay type: toxicity, organism-based; parameters: dose 30 mg/kg, route oral; details: in vivo
How it was run: (§4)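 Rats given the compound, suspended in 0.5% methylcellulose, by the stated route and dose. Neurological deficit was recorded at the listed times as ataxia and loss of placing response and muscle tone. Reported as number of rats showing toxicity/number tested.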

[26] = system: Rattus norvegicus; assay: Anticonvulsant activity in rat assessed as protection against maximal electric shock-induced seizures at 30 mg/kg, po after 0.25 hrs; assay type: functional, organism-based; parameters: dose 30 mg/kg
How it was run: (§5)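 MES test in rats dosed orally at 30 mg/kg as a suspension in 0.5% methylcellulose, read at 0.25–4 h. Four rats per time point; result is protected/tested.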

[27] = system: Mus musculus; assay: Anticonvulsant activity in mouse assessed as protection against maximal electric shock-induced seizures at 100 mg/kg, ip after 0.5 hrs; assay type: functional, organism-based; parameters: dose 100 mg/kg; how it was run: as §2
[28] = system: Rattus norvegicus; assay: Neurotoxicity in rat assessed as neurological deficit at 30 mg/kg, po after 0.5 hrs […]; assay type: toxicity, organism-based; parameters: dose 30 mg/kg, route oral; details: in vivo; how it was run: as §4
[29] = system: Rattus norvegicus; assay: Neurotoxicity in rat assessed as neurological deficit at 30 mg/kg, po after 0.25 hrs […]; assay type: toxicity, organism-based; parameters: dose 30 mg/kg, route oral; details: in vivo; how it was run: as §4
[30] = system: Rattus norvegicus; assay: Neurotoxicity in rat assessed as neurological deficit at 30 mg/kg, po after 1 hr […]; assay type: toxicity, organism-based; parameters: dose 30 mg/kg, route oral; details: in vivo; how it was run: as §4
[31] = system: Rattus norvegicus; assay: Anticonvulsant activity in rat assessed as protection against maximal electric shock-induced seizures at 30 mg/kg, po after 0.5 hrs; assay type: functional, organism-based; parameters: dose 30 mg/kg; how it was run: as §5
[32] = system: Rattus norvegicus; assay: Neurotoxicity in rat assessed as neurological deficit at 30 mg/kg, po after 4 hrs by rotarod test; assay type: toxicity, organism-based; parameters: dose 30 mg/kg, route oral; details: in vivo; how it was run: as §4

Row | Structure (SMILES) | Activity [1] [%] | Activity [8] | Activity [9] | Activity [10] | Activity [11] | Activity [12] | Activity [13] | Activity [14] | Activity [15] | Activity [17] | Activity [18] | Activity [19] | Activity [20] | Activity [21] | Activity [22] | Activity [23] | Activity [24] | Activity [27] | further results
1 | NC(=O)N1c2ccccc2C=Cc2ccccc21 | 78 | – | – | – | – | – | – | – | – | – | – | – | – | – | – | – | – | – | –
2 | Nc1nnc(-c2cccc(Cl)c2Cl)c(N)n1 | 67 | – | – | – | – | – | – | – | – | – | – | – | – | – | – | – | – | – | –
3 | O=C1NC(=O)C(c2ccccc2)(c2ccccc2)N1 [PHENYTOIN] | 78 | – | – | – | – | – | – | – | – | – | – | – | – | – | – | – | – | – | Ratio TD50/ED50 [2]: 6.6; ED50 [3]: 6.48 mg/kg; ED50 [4]: 32.2 mg/kg; TD50 [5]: 34.5 mg/kg; Ratio TD50/ED50 [6]: >22; TD50 [7]: > 500 mg/kg
4 | Cc1cccc(C)c1OCC(=O)N[C@@H]1CCCC[C@@H]1O | – | Non-toxic | inactive | inactive | inactive | Non-toxic | inactive | inactive | Non-toxic | Non-toxic | inactive | Non-toxic | inactive | inactive | Active | inactive | inactive | – | Activity [16]: Non-toxic
5 | Cc1cccc(C)c1OCC(=O)NC1CCC(O)CC1.Cl (racemic) | – | Toxic | inactive | inactive | inactive | Non-toxic | inactive | inactive | Non-toxic | Non-toxic | Active | Non-toxic | inactive | inactive | Active | inactive | inactive | Active | Activity [25]: Non-toxic; Activity [26]: Active; Activity [28]: Non-toxic; Activity [29]: Non-toxic; Activity [30]: Non-toxic; Activity [31]: Active; Activity [32]: Non-toxic
6 | Cc1cccc(C)c1OCC(=O)N[C@H]1CCCC[C@H]1O | – | – | inactive | inactive | inactive | Non-toxic | inactive | inactive | Non-toxic | Non-toxic | Active | Non-toxic | inactive | inactive | Active | inactive | inactive | – | Activity [16]: Non-toxic
7 | Cc1cccc(C)c1OCCNC1CCC(O)CC1 (racemic) | – | Toxic | inactive | inactive | – | Non-toxic | inactive | inactive | Non-toxic | – | – | Non-toxic | inactive | – | – | inactive | inactive | Active | –
8 | Cc1cccc(C)c1OCC(=O)N[C@@H]1CCCC[C@H]1O.O=C(O)C(O)C(O)C(=O)O | – | – | inactive | inactive | inactive | Non-toxic | inactive | inactive | Non-toxic | Non-toxic | inactive | Non-toxic | inactive | inactive | Active | inactive | inactive | inactive | Activity [25]: Non-toxic; Activity [26]: inactive; Activity [28]: Non-toxic; Activity [29]: Non-toxic; Activity [30]: Non-toxic; Activity [32]: Non-toxic

— ChEMBL document CHEMBL1921792, “Synthesis and anticonvulsant activity of trans- and cis-2-(2,6-dimethylphenoxy)-N-(2- or 4-hydroxycyclohexyl)acetamides and their amine analogs” (Bioorg Med Chem, 2011)
